In publication PMC9532374 (Cancer research, 2022):

How the values were obtained:
T cells = test: T cell proliferation, human PB MNC stimulated with CD3/CD28 Dynabeads; format: cell-based; conditions: 10 μM pre-treatment 2h; healthy donors or cancer patients; 72h
How it was run: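 Peripheral blood mononuclear cells (Ficoll-Paque; healthy donors or multiple myeloma patients) were labeled with CellTrace Far Red. Cells were pre-treated for 2 h with 10 μM test compound or DMSO vehicle and stimulated with CD3/CD28 Dynabeads for 72 h. Dye dilution was read by flow cytometry in gated CD4+ and CD8+ T cells.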

Mouse HPC = test: HPC differentiation in vitro with GM-CSF with or without LLC TES; format: cell-based; conditions: 10 μM; presence or absence of TES; 5 days of culture
How it was run: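 Bone marrow HPC from WT or PAD4 KO mice were lineage-depleted and differentiated in RPMI with GM-CSF (20 ng/mL), with or without 25% LLC explant supernatant and with or without 10 μM test compound, for 5 days. Proportion and absolute number of Ly6G+ cells were determined by flow cytometry in Aqua-negative cells.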

PAD = PAD (Mus musculus, UniProt Q9Z183); test: PAD activity assay in BM neutrophils of tumor-bearing mice; format: cell-based; conditions: BM Ly6G+ cells pretreated for 2h with GSK484
How it was run: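 Bone marrow Ly6G+ cells (MACS) from tumor-free or tumor-bearing mice were pretreated for 2 h with inhibitor. Cells were lysed at 1×10^8 cells/mL and lysates incubated with 10 mM BAEE for 30 min at 37°C. Colour reagent (acids, ammonium iron sulfate, DAMO, thiosemicarbazide) was added, samples heated at 95–100°C for 15 min, and absorbance read at 540 nm.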

CD4+ T cells = test: IFN-γ production by human T cells; format: cell-based; conditions: 10 μM pre-treatment; 5h stimulation
How it was run: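 Peripheral blood mononuclear cells from healthy donors or multiple myeloma patients were Ficoll-Paque isolated. Cells were pre-treated with 10 μM test compound or DMSO vehicle, then stimulated for 5 h with a cell stimulation cocktail with or without protein transport inhibitors. IFN-γ and IL-2 were measured by flow cytometry in gated CD4+ and CD8+ T cells.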

CXCR2 [1] = test: CXCR2 expression in human PB neutrophils; format: cell-based
How it was run: (§1)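 Peripheral blood neutrophils came from healthy donors or cancer patients. They were collected at the Histopaque 1.077/1.119 interphase after double-density gradient centrifugation, followed by RBC lysis, with CD15 staining to confirm purity. Cells were exposed to 10 μM test compound for 1–4 h. Receptor mRNA was measured by SYBR Green qPCR normalized to β-actin, and surface level by flow cytometry.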

human neutrophils [2] = test: Viability of human neutrophils; format: cell-based; conditions: four-hour treatment, 10 μM
CXCR4 [3] = test: CXCR4 surface expression on neutrophils differentiated in vitro from HPC; format: cell-based, mouse; conditions: 10 μM
How it was run: (§2)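 Bone marrow hematopoietic progenitors were lineage-depleted and cultured in RPMI with GM-CSF (20 ng/mL), with or without 25% LLC tumor explant supernatant and with or without 10 μM test compound. The supernatant came from ~1.5 cm tumors, minced, incubated overnight at 37°C and 0.22 μm filtered. Surface CXCR2/CXCR4 was measured by flow cytometry.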

Ly6G+ cells = test: Suppression assay with Ly6G+ cells generated from HPC in the presence of TES; format: cell-based, mouse
CXCR4 [4] = test: CXCR4 expression in human PB neutrophils; format: cell-based
How it was run: as §1

human neutrophils [5] = test: Chemotaxis of human neutrophils toward IL-8; format: cell-based; conditions: 10 μM for 4h
How it was run: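 Human neutrophils were treated with 10 μM test compound for 4 h. They were then placed in a 3 μm pore Transwell, 0.1 × 10^6 cells in Advanced RPMI in the insert, with chemoattractant in medium below. After 1 h at 37°C and 5% CO2, migrated cells in the bottom well were counted.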

BM neutrophils = test: Transwell chemotaxis of mouse neutrophils toward CXCL1; format: cell-based
How it was run: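 Bone marrow Ly6G+ neutrophils were MACS-isolated (>95% pure) and pre-incubated with 10 μM test compound for 2 h. They were placed in a 3 μm Transwell, 0.1 × 10^6 cells on top, with CXCL1 in Advanced RPMI below. After 1 h at 37°C, migrated cells were counted. Spontaneously migrating cells were subtracted.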

mouse neutrophils = test: Viability / toxicity in mouse neutrophils; format: cell-based
CXCR2 [6] = test: CXCR2 surface expression on neutrophils differentiated in vitro from HPC; format: cell-based, mouse; conditions: 10 μM
How it was run: as §2

M-MDSC, TAMs = test: Gene expression in spleen M-MDSC or TAMs treated in vitro; format: cell-based, mouse; conditions: in vitro treatment of spleen M-MDSC or TAMs from LL2-bearing mice
B16F10 = test: Viability of B16F10 tumor cell line in vitro; format: cell-based, mouse
M-MDSC, TAM, PMN-MDSC = test: Suppression assay with myeloid cells isolated from treated mice; format: in vivo, mouse; conditions: cells from JBI-589-treated mice
LL2 tumors = test: LL2 tumor model in mice; format: in vivo, mouse
CXCR2 [7] = test: CXCR2 expression on neutrophils treated with JBI-589 in vitro; format: cell-based
[8] = Pharmacokinetic study in mice, oral; format: in vivo, Balb/c male mice; conditions: 10 mg/kg via oral gavage
How it was run: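 Male Balb/c mice (6–8 weeks, 22–25 g) received 10 mg/kg test compound by oral gavage, as a suspension in Tween-80 and 0.5% methyl cellulose. Sparse blood sampling (~100 μL; three mice per point) was done at 0.25–24 h into K2EDTA tubes. Plasma was separated by centrifugation at 10,000 rpm for 5 min at 4°C.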

CXCR4 [9] = test: CXCR4 surface expression on Ly6G+ cells from treated LL2-bearing mice; format: in vivo, mouse; conditions: JBI-589 treated LL2-bearing mice
How it was run: (§3)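 LL2 cells (0.3× 10^6) were injected s.c. into the right flank. Mice received test compound at 50 mg/kg b.i.d. daily by oral gavage. Cells were Fc-blocked for 10 min, then antibody-stained for 20 min on ice with Live/Dead Aqua. Surface receptor was measured by flow cytometry on CD45+CD11b+Ly6G+ cells.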

CXCR2 [10] = test: CXCR2 surface expression on Ly6G+ cells from treated LL2-bearing mice; format: in vivo, mouse; conditions: JBI-589 treated LL2-bearing mice
How it was run: as §3

B16F10 tumors = test: B16F10 tumor model in mice; format: in vivo, mouse; conditions: B16F10-bearing mice; 50 mg/kg b.i.d., daily, oral gavage
How it was run: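 Male and female mice, 6–8 weeks old, were given 0.3× 10^6 B16F10 cells s.c. into the right flank. Cells were grown in DMEM with 10% FBS and were Mycoplasma-negative. Test compound was given by oral gavage. Read-out was the kinetics of primary tumor growth.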

histone H3 = test: PMA-induced citrullination of histone H3 in mouse neutrophils; format: cell-based; conditions: in vitro
LL2 = test: Viability of LL2 tumor cell line in vitro; format: cell-based, mouse
[11] = system: BM and spleen neutrophils; format: in vivo, mouse; conditions: neutrophils from JBI-589-treated LL2-bearing mice re-stimulated in vitro with LL2 cell supernatant
[12] = 10 μM for 4h, healthy donors and cancer patients, flow cytometry

Sequence of PAD (Q9Z183 whole entry): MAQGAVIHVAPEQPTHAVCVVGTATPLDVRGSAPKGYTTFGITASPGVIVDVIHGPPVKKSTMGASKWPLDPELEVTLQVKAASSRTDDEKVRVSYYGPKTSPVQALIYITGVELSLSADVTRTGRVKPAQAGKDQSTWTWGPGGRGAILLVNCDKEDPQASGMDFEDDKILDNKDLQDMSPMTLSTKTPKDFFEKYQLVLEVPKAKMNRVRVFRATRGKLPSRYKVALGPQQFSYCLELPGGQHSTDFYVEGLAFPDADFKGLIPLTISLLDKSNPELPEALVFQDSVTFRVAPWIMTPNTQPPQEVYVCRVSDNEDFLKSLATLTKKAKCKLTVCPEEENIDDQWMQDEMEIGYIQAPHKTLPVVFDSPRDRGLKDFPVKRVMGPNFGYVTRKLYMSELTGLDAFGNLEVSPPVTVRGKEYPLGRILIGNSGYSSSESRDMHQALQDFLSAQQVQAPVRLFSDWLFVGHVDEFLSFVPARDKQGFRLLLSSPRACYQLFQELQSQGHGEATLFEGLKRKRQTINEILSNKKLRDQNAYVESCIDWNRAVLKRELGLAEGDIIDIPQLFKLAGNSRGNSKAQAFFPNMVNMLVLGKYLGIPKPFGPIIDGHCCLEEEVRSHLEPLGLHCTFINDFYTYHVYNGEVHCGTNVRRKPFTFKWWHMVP

For `COc1cc(C(=O)N2CC[C@@H](O)[C@@H](N)C2)cc2nc(-c3cc4ccccc4n3CC3CC3)n(C)c12` [GSK484], the T cell proliferation (T cells) was “slightly decreased”, the “HPC differentiation (proportion and absolute number of Ly6G+ cells)” value (Mouse HPC) was “had no effect” and the “tumor-induced up-regulation of PAD activity in PMN” value (PAD) was “completely abrogated”. For the same compound, the “IFN-γ production by CD4+ T cells” value (CD4+ T cells) was “reduced IFN-γ production”, the “CXCR2 receptor expression in neutrophils” value (CXCR2 [1]; [12]) was “dramatically reduced” and the “CXCR2 receptor (surface) level” value (CXCR2 [1]; 4h after treatment, 10 μM, HD neutrophils, time course) was “significant downregulation”. For the same compound, the “surface level of CXCR2 protein” value (CXCR2 [1]; one-hour treatment, 10 μM, HD neutrophils) was “not affecting”, the CXCR2 gene expression (CXCR2 [1]; one-hour treatment, 10 μM, HD neutrophils, qPCR) was “significantly downregulated” and the viability of neutrophils (human neutrophils [2]) was “did not affect viability”. For the same compound, the “CXCR4 expression in the presence of TES” value (CXCR4 [3]; with LLC TES) was “reduced its expression in the presence of TES”, the “CXCR4 expression in control” value (CXCR4 [3]; without TES) was “slightly decreased” and the “immune suppressive activity of Ly6G+ cells generated in the presence of TES” value (Ly6G+ cells; inhibitor present during HPC differentiation) was “did not abrogate”. The “gene or protein expression of CXCR4” value (CXCR4 [4]; 10 μM for 1–4h, HD neutrophils) was “did not affect”, the “neutrophil CXCR4 receptor expression” value (CXCR4 [4]; [12]) was “did not affect expression” and the “chemotaxis of neutrophils toward IL-8” value (human neutrophils [5]) was “decreased chemotaxis”. For the same compound, the “CXCL1-induced chemotaxis of neutrophils” value (BM neutrophils; BM neutrophils pre-incubated with 10 μM for 2h) was “reduced”, the viability of neutrophils (mouse neutrophils; mouse neutrophils) was “did not affect” and the “up-regulation of CXCR2 in the presence of TES” value (CXCR2 [6]; with LLC TES) was “abrogated up-regulation of CXCR2”. For the same compound, the “baseline CXCR2 expression” value (CXCR2 [6]; without TES) was “reduced baseline CXCR2 expression”.

With `Cc1c(-c2cc3ccccc3n2Cc2ccc(F)cc2)nc2cc(C(=O)N3CCC[C@@H](N)C3)ccn12` [JBI-589, (R)-(3-aminopiperidin-1-yl)(2-(1-(4-fluorobenzyl)-1H-indol-2-yl)-3-methylimidazo[1,2-a]pyridin-7-yl)methanone] the “expression of genes encoding soluble factors involved in pro-tumorigenic effect” value (M-MDSC, TAMs) was “did not affect”, the “viability of B16F10 tumor cell line” value (B16F10) was “No effect” and the “suppressive activity of M-MDSC, TAM and PMN-MDSC” value (M-MDSC, TAM, PMN-MDSC) was “did not affect suppressive activity”. For the same compound, the “infiltration of tumor tissues with activated CD8+ and CD4+ T cells” value (LL2 tumors; LL2-bearing mice) was “increased infiltration”, the “frequency of LSK, GMP, CMP and MEP and their proliferation in spleens” value (LL2 tumors; LL2-bearing mice, treated vs control) was “No differences” and the primary tumor growth (LL2 tumors; LL2-bearing mice, 50 mg/kg, twice a day, daily, oral gavage) was “markedly reduced”. For the same compound, the lung metastatic lesions (LL2 tumors; LL2-bearing mice, IVIS) was “almost undetectable”, the “inhibition of primary tumor growth by ICB on addition of JBI-589” value (LL2 tumors; LL2-bearing mice, JBI-589 50 mg/kg b.i.d. plus anti-CTLA-4 and anti-PD-1 antibodies) was “significantly enhanced” and the “presence of tumor-associated neutrophils” value (LL2 tumors; LL2-bearing mice, flow cytometry) was “significant decrease”. The “cellularity of the BM” value (LL2 tumors; mouse, in vivo) was “did not affect”, the “CXCR2 expression on neutrophil” value (CXCR2 [7]) was “significantly downregulated” and the oral bioavailability [8] was “excellent oral bioavailability”. The “CXCR4 receptor expression in Ly6G+ cells” value (CXCR4 [9]) was “but not CXCR4”, the “CXCR2 receptor expression in Ly6G+ cells” value (CXCR2 [10]) was “significant down-regulation” and the primary tumor growth (B16F10 tumors) was “markedly reduced”. For the same compound, the “suppressive activity of Ly6G+ cells generated in vitro from HPC in the presence of TES” value (Ly6G+ cells; JBI-589) was “no effect”, the “PMA-induced citrullination of histone H3” value (histone H3) was “inhibited PMA-induced citrullination of histone H3 in mouse neutrophils in a dose-dependent manner” and the “CXCL1-induced migration of neutrophils” value (BM neutrophils; in vitro, JBI-589) was “reduced”. The “viability of LL2 tumor cell line” value (LL2) was “No effect”, the “toxicity in mouse neutrophils” value (mouse neutrophils; in vitro, JBI-589) was “without noticeable toxicity” and the “NET formation by BM and spleen neutrophils” value [11] was “unable to produce NETs”.
